Measurements gathered from unrelated publications.
Compare with care: the assays were run in different laboratories.
Target: Serine/threonine-protein kinase 3 (STK3, Homo sapiens, UniProt Q13188)
Sequence (Q13188 1-491, as in one of the studies): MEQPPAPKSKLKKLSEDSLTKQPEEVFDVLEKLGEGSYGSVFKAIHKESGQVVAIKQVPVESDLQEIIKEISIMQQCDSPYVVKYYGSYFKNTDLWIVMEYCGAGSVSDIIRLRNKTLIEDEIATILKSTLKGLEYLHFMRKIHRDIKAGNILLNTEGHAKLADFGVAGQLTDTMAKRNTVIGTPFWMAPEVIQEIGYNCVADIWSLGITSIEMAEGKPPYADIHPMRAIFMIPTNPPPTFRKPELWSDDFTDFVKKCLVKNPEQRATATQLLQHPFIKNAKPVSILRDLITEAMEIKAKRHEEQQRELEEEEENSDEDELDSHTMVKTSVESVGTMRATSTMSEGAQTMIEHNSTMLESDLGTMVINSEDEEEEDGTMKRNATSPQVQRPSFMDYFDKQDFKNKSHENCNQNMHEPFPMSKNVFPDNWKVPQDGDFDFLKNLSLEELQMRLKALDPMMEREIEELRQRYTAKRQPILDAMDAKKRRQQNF

| SMILES | assay | setting | remaining binding [%] |
| --- | --- | --- | --- |
| O=C(c1ccc(Nc2nccc(-c3cc4ccccc4s3)n2)cc1)N1CCC(N2CCCC2)CC1 | binding, competition with immobilised ligand | 1 µM | 100 |
| Nc1ncc2c(n1)-c1c([nH]c3ccc(C#CC4CC4)cc13)CCCC2 | binding, competition with immobilised ligand | 1 µM | 87 |
| CN(C)c1nccc(-c2cnc3ncccn23)n1 | binding | 1 µM | 62 |
| CN(c1ccnc(CNc2nc(Nc3ccc4c(c3)CC(=O)N4)ncc2C(F)(F)F)n1)S(C)(=O)=O | cell-free assay, competition with immobilised ligand | 1 µM | 46 |
| C[C@@H](c1ccc(-n2cnc3c(N)ncnc32)cc1)N1CCc2nn(C)c(Cc3ccccc3)c2C1=O | binding, competition with immobilised ligand | 0.1 µM | 74 |
| C=CC(=O)N1CCC(C(=O)NCC(=O)N2CCN(c3nc(-c4cnc(N)nc4C(F)F)nc(N4CCOCC4)n3)CC2)CC1 | binding, competition with immobilised ligand | 1 µM | 97 |
| CN(C)c1nccc(-c2cnn3ncccc23)n1 | binding | 1 µM | 100 |
| O=C(Nc1cccnn1)N1CC(C/C=C/c2cncc(Oc3ccc(C(F)(F)F)cn3)n2)C1 | cell-free assay, competition with immobilised ligand | 1 µM | 80 |
| O=C(NCCCN1CCOCC1)c1ccc(Nc2ncc(Cl)c(-c3ccc(Cl)s3)n2)cc1 | binding, competition with immobilised ligand | 1 µM | 12 |
| CC(C)(O)c1cncc(-c2nc3ccc(F)cc3n2C2CC2)c1 | cell-free assay, competition with immobilised ligand | 1 µM | 100 |
| N[C@H]1CCN(c2nccc(-c3cnn4ncccc34)n2)C1 | binding | 1 µM | 100 |
| O=C(c1ccc(Nc2ncc(Cl)c(-c3cc4ccccc4s3)n2)cc1)N1CCC(N2CCCC2)CC1 | binding, competition with immobilised ligand | 1 µM | 65 |
| CN([C@@H]1CCc2c(CC(=O)O)c3cc(S(C)(=O)=O)ccc3n2C1)S(=O)(=O)c1ccc(F)cc1 | cell-free assay, competition with immobilised ligand | 1 µM | 98 |
| C[C@@H]1CCN(c2nccc(-c3cnn4ncccc34)n2)C1 | binding | 1 µM | 100 |
| O=C(NCC1CCOCC1)c1n[nH]cc1NC(=O)c1c(F)cccc1F | binding, competition with immobilised ligand | 1 µM | 89 |
| Cc1c(NC(=O)c2cc(C(N)=O)nc3cc(F)ccc23)c(C(F)(F)F)nn1Cc1ccc(C#N)cc1 | cell-free assay, competition with immobilised ligand | 1 µM | 96 |
| F[C@@H]1CCN(c2nccc(-c3cnn4ncccc34)n2)C1 | binding | 1 µM | 100 |
| COc1cnc(Nc2cccc(S(N)(=O)=O)c2)nc1N1CCN(c2ccccc2)CC1 | binding, competition with immobilised ligand | 1 µM | 95 |
| CC(=O)Nc1c(C(C)=O)c(=O)n(C)c2nc(-c3ccc(Cl)cc3Cl)c(-c3ccc(Cl)cc3)cc12 | cell-free assay, competition with immobilised ligand | 1 µM | 100 |
| CN(CCCC(F)(F)F)c1nccc(-c2cnn3ncccc23)n1 | binding | 1 µM | 100 |
| Cc1cc(NC(=O)c2cccc(S(F)(F)(F)(F)F)c2)cc(-n2ccn3nc(-c4cccnc4)cc23)c1 | cell-free assay, competition with immobilised ligand | 1 µM | 100 |
| COc1cnc(Nc2cccc(S(N)(=O)=O)c2)nc1N1CCN(c2ccccc2)C(=O)C1 | binding, competition with immobilised ligand | 1 µM | 98 |
